Several values for one entry are separate records, joined by “and”; a condition that tells them apart may be missing. Equal entries are not always repeated. Where two headings read alike, the source gives them in different places.
How the values were obtained:
[1] = system: Chk2; conditions: cited from earlier work
[2] = biological target: recombinant TDP1 (Homo sapiens, UniProt Q9NUW8); experiment: Recombinant TDP1 gel-based assay; format: biochemical
Procedure, shortened: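 Gel-based cleavage assay: 1 nM 5′-[32P]-labeled single-stranded oligonucleotide with a 3′-phosphotyrosine (N14Y) incubated with 10 pM recombinant TDP1, ± inhibitor, 15 min, room temperature. Parallel reactions in HTS buffer: 1X PBS pH 7.4, 80 mM KCl, 0.01% Tween-20. Gels dried, PhosphorImager-scanned, quantified by densitometry.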

[3] = biological target: endogenous human TDP1 from whole cell extracts (DT40 hTDP1) (Homo sapiens, UniProt Q9NUW8); experiment: Whole cell extract; format: biochemical
endogenous human TDP1 from whole cell extracts (DT40 hTDP1), sequence (Q9NUW8 whole entry): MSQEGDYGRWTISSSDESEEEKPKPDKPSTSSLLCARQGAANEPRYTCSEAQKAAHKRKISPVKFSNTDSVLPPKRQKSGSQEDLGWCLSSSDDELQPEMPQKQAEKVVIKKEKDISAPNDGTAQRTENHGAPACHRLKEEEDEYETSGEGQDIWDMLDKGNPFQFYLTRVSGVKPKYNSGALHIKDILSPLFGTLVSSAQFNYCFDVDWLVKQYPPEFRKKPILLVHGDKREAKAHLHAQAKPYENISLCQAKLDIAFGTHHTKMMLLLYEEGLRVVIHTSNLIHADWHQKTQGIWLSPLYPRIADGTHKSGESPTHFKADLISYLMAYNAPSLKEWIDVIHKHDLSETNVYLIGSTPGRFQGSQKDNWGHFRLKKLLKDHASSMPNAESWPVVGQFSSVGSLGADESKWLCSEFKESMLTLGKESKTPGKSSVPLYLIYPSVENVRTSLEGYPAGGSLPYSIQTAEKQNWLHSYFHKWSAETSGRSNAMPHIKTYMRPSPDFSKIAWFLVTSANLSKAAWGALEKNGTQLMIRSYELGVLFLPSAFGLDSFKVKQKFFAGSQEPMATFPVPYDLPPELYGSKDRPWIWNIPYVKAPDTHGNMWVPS

[4] = system: DT40 hTDP1 cells; format: cell-based; conditions: 72 h
[5] = biological target: T1, recombinant human TDP2 (Homo sapiens, UniProt O95551); experiment: Recombinant TDP2 counter-screening assay; format: biochemical; conditions: for activity against TDP2 (in words): tested up to 111 µM
T1 sequence (O95551 1-362): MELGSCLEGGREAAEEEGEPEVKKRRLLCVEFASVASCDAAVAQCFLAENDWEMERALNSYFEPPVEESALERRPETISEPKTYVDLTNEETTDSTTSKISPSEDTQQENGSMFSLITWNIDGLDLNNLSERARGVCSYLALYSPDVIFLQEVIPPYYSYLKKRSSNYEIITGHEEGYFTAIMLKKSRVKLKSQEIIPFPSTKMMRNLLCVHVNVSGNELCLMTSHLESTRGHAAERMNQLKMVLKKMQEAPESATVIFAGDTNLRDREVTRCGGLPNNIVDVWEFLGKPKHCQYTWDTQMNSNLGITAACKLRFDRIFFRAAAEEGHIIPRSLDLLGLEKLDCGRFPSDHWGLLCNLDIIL
Procedure, shortened: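 Counter-screen: 1 nM α32P-cordycepin-3′-labeled 18-mer single-stranded oligonucleotide incubated with 25 pM recombinant human TDP2, ± inhibitor, 15 min, room temperature. Reactions terminated and processed as the TDP1 gel assays: gel run, PhosphorImager exposure, densitometry.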

[6] = read-out: IC50 TDP1 REC, recombinant TDP1, WCE buffer

recombinant TDP1, sequence (Q9NUW8 whole entry): as the sequence (Q9NUW8 whole entry) above

## CN[C@@H]1C[C@H]2O[C@@](C)([C@@H]1OC)n1c3ccccc3c3c4c(c5c6ccccc6n2c5c31)C(=O)N[C@H]4O [7-hydroxystaurosporine (UCN-01), 7-hydroxystaurosporine]
[1]
  inhibition of Chk2 purified from cell extract by immunoprecipitation: found to inhibit
  inhibition of recombinant Chk2 enzyme: ineffective

## O=c1c2ccccc2nc2sc(Nc3ccc4c(c3)CCC4)nn12 [NCGC00183964]
[2]; REC-TDP1
  reduction in potency, WCE buffer vs HTS buffer: 25 fold
[2]; [6]
  IC50: 81 µM

## Cc1ccc(Nc2nn3c(=O)c4ccccc4nc3s2)cc1C [NCGC00183674]
[3]; read-out: IC50 TDP1 WCE, WCE buffer
  IC50: 51 µM and 59 µM
[4]
  cytotoxicity: did not exhibit any cytotoxicity
  synergistic effect in combination with CPT: no synergistic effect
[2]
  inhibition of REC-TDP1 (in words): inhibited REC-TDP1 at low micromolar concentrations
[2]; [6]
  IC50: 12.1 ± 1.7 µM
[5]
  selectivity for TDP1 versus TDP2: higher selectivity for TDP1
  activity against TDP2 (in words): only marginal activity against TDP2 at 111 µM
[5]; read-out: IC50 TDP2 REC, recombinant TDP2
  IC50: > 111 µM

## O=C(O)c1ccc(-c2ccc(C=C3NC(=O)N(Cc4ccccc4F)C3=O)o2)cc1 [JLT048, 4-(5-[{[1-(2-fluorobenzyl)-2,5-dioxo-4-imidazolidinylidene]methyl]}-2furyl)benzoic acid]
[3]; IC50 TDP1 WCE, WCE buffer
  IC50: 115 µM and 148 µM
[4]
  cytotoxicity: did not exhibit any cytotoxicity
  synergistic effect in combination with CPT: no synergistic effect
[2]
  IC50: 7.7 ± 1.8 µM
  inhibition of REC-TDP1 (in words): inhibited REC-TDP1 at low micromolar concentrations
[5]
  IC50: 32 ± 10 µM
  activity against TDP2 (in words): also inhibited TDP2, albeit with higher IC50 values

Source: article PMC4126877 (Molecular cancer therapeutics, 2014)
